Experiment [1] in a line: Selectivity for Trypanosoma cruzi triosephosphate isomerase over human triosephosphate isomerase.
Experiment [2] concerns Trypanosoma cruzi. In words: Antiparasitic activity against Trypanosoma cruzi T2 epimastigotes assessed as growth inhibition at 25 uM after 5 days. The class given is functional. The gist of the method:
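Late-log epimastigotes were grown axenically at 28 °C in BHI-tryptose with 5% fetal calf serum and seeded at 2×10^6/mL in medium containing compound (DMSO stock; final DMSO ≤1%, 1% DMSO control). Growth was read as A590 at day 0 and day 5. Inhibition = {1 − [(Ap − A0p)/(Ac − A0c)]} × 100. Means of two experiments.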

The target in experiment [3] is Triosephosphate isomerase, glycosomal (Trypanosoma cruzi) (UniProt P52270). In words: Inhibition of Trypanosoma cruzi triosephosphate isomerase at 400 uM after 2 hrs. The method in brief: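 Recombinant E. coli-expressed enzyme, dialyzed into 100 mM triethanolamine/10 mM EDTA pH 7.4, was incubated with compound (DMSO stock) in 100 mM triethanolamine, 10 mM EDTA, pH 7.4, 10% DMSO at 36 °C for 2 h. An aliquot was then assayed for activity (glyceraldehyde 3-phosphate to dihydroxyacetone phosphate, α-glycerol phosphate dehydrogenase-coupled) with 5 ng enzyme. Irreversible inhibition was scored as loss of activity; means of two experiments.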
Sequence of Triosephosphate isomerase, glycosomal (Trypanosoma cruzi) (P52270 whole entry): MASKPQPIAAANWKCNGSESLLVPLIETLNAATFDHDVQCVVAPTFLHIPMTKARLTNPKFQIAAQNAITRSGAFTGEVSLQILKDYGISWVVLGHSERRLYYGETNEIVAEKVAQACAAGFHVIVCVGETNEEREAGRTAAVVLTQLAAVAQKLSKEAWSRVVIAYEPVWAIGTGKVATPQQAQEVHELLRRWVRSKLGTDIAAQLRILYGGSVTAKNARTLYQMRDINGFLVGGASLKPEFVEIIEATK

The source made the active and inactive calls. No rule for the calls is given here.

On to `O=S(=O)(NCCc1ccccc1)NCCc1ccccc1`, for which the Ratio in experiment [1] was more than 4. Further, the outcome in experiment [2] was Active. The inhibition – broadly, the change of the read-out against control, counted positive when it falls – in experiment [3] turned out to be 0%.

Turning to `[O-][n+]1onc2ccc(/C=C\c3ccc(Cl)cc3)cc21`, in experiment [1], the Ratio was more than 4. In experiment [2], the result was Active. The same molecule showed an inhibition in experiment [3] of 5%.

On to `NC1=NS(=O)(=O)N=C(N)C1`, for which, in experiment [1], the Ratio was more than 4. Further, the outcome in experiment [2] was Active. Also, the inhibition in experiment [3] was determined as 0%.

With `C=C(C)CNC(=O)N/N=C/c1ccc([N+](=O)[O-])o1`, in experiment [1], the Ratio was more than 4. For the same molecule, in experiment [2], the outcome was Active. Moreover, the inhibition in experiment [3] came to 6%.

As to `O=Cc1c(-c2ccccc2)no[n+]1[O-]`, the Ratio in experiment [1] was more than 4. For the same molecule, the result in experiment [2] was Active. Further, the inhibition in experiment [3] is 53%.

On to `CC1(C)[N+]([O-])=c2ccc(/C=C/c3ccc4c(c3)OCO4)cc2=[N+]1[O-]`, for which the Ratio in experiment [1] is more than 4. In experiment [2], the outcome was Active. This molecule yielded an inhibition in experiment [3] of 23%.

As for `CSc1ccc(/C=C/C(=O)c2ccccc2)cc1`, the Ratio in experiment [1] was more than 4. Moreover, in experiment [2], the outcome was Active. This molecule also had an inhibition in experiment [3] of 14%.

With `[O-][N+]1=c2ccc(Br)cc2=[N+]([O-])C12CCCC2`, the Ratio in experiment [1] was more than 4. Moreover, the outcome in experiment [2] was Active. The molecule also registered an inhibition in experiment [3] of 23%.

With `C=CCNC(=S)N/N=C/C=C/c1ccc([N+](=O)[O-])s1`, the Ratio in experiment [1] is more than 4. Further, in experiment [2], the outcome was Active. The molecule further came in with an inhibition in experiment [3] of 26%.

As for `C=CCNC(=S)N/N=C/c1ccc2no[n+]([O-])c2c1`, in experiment [1], the Ratio was more than 4. The result in experiment [2] was Active. In experiment [3], this molecule registered an inhibition of 14%.

As to `CCCCCCCNC(=O)N/N=C/c1ccc([N+](=O)[O-])o1`, the Ratio in experiment [1] was more than 4. For the same molecule, in experiment [2], the outcome was Active. This molecule registered an inhibition in experiment [3] of 60%.

For the molecule `CCOC(=O)/C=C/c1ccc([N+](=O)[O-])o1`, the Ratio in experiment [1] was more than 4. In experiment [2], the result was Active. This molecule also showed an inhibition in experiment [3] of 3%.

As to `CCCCNC(=O)/C=C/c1ccc([N+](=O)[O-])o1`, in experiment [1], the Ratio is more than 4. The outcome in experiment [2] was Active. This molecule had an inhibition in experiment [3] of 25%.

Regarding `Cc1ccc2c(c1)=[N+]([O-])C(C)[N+]=2[O-]` (stereo unspecified), the Ratio in experiment [1] is more than 4. Moreover, the result in experiment [2] was Active. In experiment [3], this molecule had an inhibition of 18%.

With `O=Cc1ccc2no[n+]([O-])c2c1`, the Ratio in experiment [1] is more than 4. In addition, the outcome in experiment [2] was Active. Besides, the inhibition in experiment [3] worked out at 14%.

Take `COC(=O)N/N=C/c1ccc2no[n+]([O-])c2c1`: the Ratio in experiment [1] was more than 4. In experiment [2], the result was Active. The molecule also came in with an inhibition in experiment [3] of 3%.

On to `O=C(N/N=C/c1ccc([N+](=O)[O-])s1)N1CCOCC1`, for which the Ratio in experiment [1] is more than 4. In addition, the outcome in experiment [2] was Active. Further, in experiment [3], the inhibition worked out at 5%.

As for `[O-][n+]1onc2ccc(/C=C/c3ccccc3)cc21`, in experiment [1], the Ratio is more than 4. The result in experiment [2] was Active. The same molecule gave an inhibition in experiment [3] of 66%.

As for `[O-][n+]1onc2ccc(/C=N/NC(=S)Nc3ccccc3)cc21`, the Ratio in experiment [1] is more than 4. In experiment [2], the result was Active. The molecule also registered an inhibition in experiment [3] of 60%.

As for `N#Cc1ccc(C=Cc2ccc3no[n+]([O-])c3c2)cc1`, the Ratio in experiment [1] is more than 4. Moreover, in experiment [2], the result was Active. For the same molecule, in experiment [3], the inhibition is 0%.

Consider `C=CCNC(=S)N/N=C/c1ccc2c(c1)[n+]([O-])c(C#N)c(N)[n+]2[O-]`, for which, in experiment [1], the Ratio was more than 4. The result in experiment [2] was Active. For the same molecule, the inhibition in experiment [3] came out at 45%.

Turning to `N#Cc1c2ccccc2[n+]([O-])n1-c1ccc2ccccc2c1`, the Ratio in experiment [1] was more than 4. In experiment [2], the outcome was Active. The inhibition in experiment [3] was 19%.

Consider `CCCCCCOC(=O)N/N=C/C=C/c1ccc([N+](=O)[O-])o1`, for which, in experiment [1], the Ratio is more than 4. The outcome in experiment [2] was Active. Moreover, the inhibition in experiment [3] amounted to 39%.

`O=C(O)c1ccc(-c2nsc(CO)n2)cc1`: in experiment [1], the Ratio was more than 4. Also, the result in experiment [2] was Active. For the same molecule, in experiment [3], the inhibition was determined as 15%.

Consider `[O-][N+]1=c2cc(Cl)c(Cl)cc2=[N+]([O-])C12CCCC2`, for which the Ratio in experiment [1] was more than 4. In addition, the outcome in experiment [2] was Active. Also, in experiment [3], the inhibition was found to be 56%.

For `NC(=O)N/N=C/C=C/c1ccc([N+](=O)[O-])o1`, in experiment [1], the Ratio is more than 4. Besides, in experiment [2], the result was Active. Further, in experiment [3], the inhibition worked out at 13%.

`CCCCNC(=O)N/N=C/c1c(C)no[n+]1[O-]`: the Ratio in experiment [1] was more than 4. Further, in experiment [2], the result was Active. In experiment [3], this molecule gave an inhibition of 2%.

`O=C(/C=C/c1ccc([N+](=O)[O-])o1)NC12CC3CC(CC(C3)C1)C2`: the Ratio in experiment [1] was more than 4. Moreover, the outcome in experiment [2] was Active. In experiment [3], this molecule had an inhibition of 16%.

For the molecule `CCNC(=S)N/N=C/C=C/c1ccc([N+](=O)[O-])o1`, in experiment [1], the Ratio is more than 4. The result in experiment [2] was Active. Besides, in experiment [3], the inhibition stood at 21%.

As to `CCCCCCN/N=C/c1no[n+]([O-])c1C`, the Ratio in experiment [1] was more than 4. Also, the result in experiment [2] was Active. This molecule also yielded an inhibition in experiment [3] of 55%.

On to `C=CCNC(=S)N/N=C/c1cccs1`, for which the Ratio in experiment [1] is more than 4. Further, the outcome in experiment [2] was Active. This molecule yielded an inhibition in experiment [3] of 2%.

In the case of `CCCCCCCCOC(=O)N/N=C/C=C/c1ccc([N+](=O)[O-])o1`, the Ratio in experiment [1] is more than 4. The result in experiment [2] was Active. In addition, the inhibition in experiment [3] was found to be 0%.

In the case of `[O-][n+]1onc2ccc(CN3CCN(C/C=C/c4ccccc4)CC3)cc21`, the Ratio in experiment [1] is more than 4. For the same molecule, the result in experiment [2] was Active. The molecule further yielded an inhibition in experiment [3] of 0%.

In the case of `O=[N+]([O-])c1ccccc1C=Cc1ccc2no[n+]([O-])c2c1`, the Ratio in experiment [1] is more than 4. Moreover, the outcome in experiment [2] was Active. The molecule further came in with an inhibition in experiment [3] of 11%.

Turning to `CCCCNC(=O)N/N=C/C=C/c1ccc([N+](=O)[O-])o1`, the Ratio in experiment [1] was more than 4. For the same molecule, the result in experiment [2] was Active. This molecule also showed an inhibition in experiment [3] of 1%.

Regarding `Cc1no[n+]([O-])c1/C=N/NC(N)=O`, in experiment [1], the Ratio was more than 4. In addition, in experiment [2], the outcome was Active. Further, the inhibition in experiment [3] came to 2%.

Take `CCOC(=O)CN(Cc1ccc(OC)cc1)c1ccc([N+](=O)[O-])cc1[N+](=O)[O-]`: the Ratio in experiment [1] was more than 4. Also, in experiment [2], the result was Active. The inhibition in experiment [3] amounted to 10%.

With `COC(=O)N/N=C/c1ccc([N+](=O)[O-])o1`, in experiment [1], the Ratio was more than 4. Further, the outcome in experiment [2] was Active. The molecule further showed an inhibition in experiment [3] of 0%.

For `[O-][n+]1onc(-c2ccccc2)c1CN1CCN(c2ccccc2)CC1`, in experiment [1], the Ratio is more than 4. The outcome in experiment [2] was Active. The inhibition in experiment [3] amounted to 27%.

With `O=C1C(=Cc2ccc([N+](=O)[O-])cc2)C(=O)N(C2CCCCC2)S(=O)(=O)N1C1CCCCC1`, the Ratio in experiment [1] was more than 4. Moreover, the result in experiment [2] was Active. For the same molecule, in experiment [3], the inhibition came to 51%.

In the case of `O=C(NCCc1ccccc1)N/N=C/c1ccc2no[n+]([O-])c2c1`, the Ratio in experiment [1] is more than 4. Also, the result in experiment [2] was Active. Further, in experiment [3], the inhibition was found to be 38%.

As to `Cc1ccc2c(c1)[n+]([O-])c(C)n2O`, the Ratio in experiment [1] was more than 4. Further, in experiment [2], the outcome was Active. In experiment [3], this molecule showed an inhibition of 6%.

Regarding `Nc1ccc2c(c1)[n+]([O-])c1cc(Br)ccc1[n+]2[O-]`, the Ratio in experiment [1] was more than 4. Moreover, in experiment [2], the result was Active. Moreover, the inhibition in experiment [3] is 59%.

As for `CCOC(=O)c1c(-c2ccccc2)[n+]([O-])c2ccc(CN3CCN(C/C=C/c4ccccc4)CC3)cc2[n+]1[O-]`, the Ratio in experiment [1] is more than 4. The result in experiment [2] was Active. The inhibition in experiment [3] was found to be 12%.

With `C=CCNC(=S)N/N=C/C=C/c1ccc([N+](=O)[O-])o1`, the Ratio in experiment [1] was more than 4. For the same molecule, in experiment [2], the outcome was Active. In experiment [3], this molecule gave an inhibition of 12%.

Turning to `O=C(O)c1ccc(/C=C\c2ccc3no[n+]([O-])c3c2)cc1`, in experiment [1], the Ratio is more than 4. For the same molecule, the result in experiment [2] was Active. In experiment [3], this molecule had an inhibition of 6%.

As for `O=C(/C=C/c1ccco1)N1CCN(C/C=C/c2ccccc2)CC1`, in experiment [1], the Ratio is more than 4. Moreover, the result in experiment [2] was Active. The inhibition in experiment [3] was determined as 0%.

In the case of `Cc1ccc2no[n+]([O-])c2c1`, the Ratio in experiment [1] was more than 4. Further, in experiment [2], the result was Active. For the same molecule, the inhibition in experiment [3] was 8%.

In the case of `[O-][N+]1=c2ccc(/C=N/O)cc2=[N+]([O-])C12CCCC2`, the Ratio in experiment [1] is more than 4. Besides, the outcome in experiment [2] was Active. Also, the inhibition in experiment [3] was 2%.

On to `CC(=O)CC(=O)Nc1ccccc1`, for which the Ratio in experiment [1] is more than 4. In experiment [2], the outcome was Active. In experiment [3], this molecule came in with an inhibition of 17%.

With `Cc1c(/C=C/c2ccc(N(C)C)cc2)[n+]([O-])cn[n+]1[O-]`, in experiment [1], the Ratio is more than 4. Also, the result in experiment [2] was Active. The molecule also registered an inhibition in experiment [3] of 26%.

As for `O=C(CN1C(=O)c2ccccc2C1=O)c1ccccc1`, in experiment [1], the Ratio is more than 4. The result in experiment [2] was Active. In experiment [3], the inhibition came to 0%.
